# Activity calls are given as the source filed them. No cut-off for these calls is given here.
# Assays:
# Mus musculus = assay: Decrease in spontaneous motor activity in Balb/C mouse at 10 mg/kg, ip; format: functional, organism-based; design: dose 10 mg/kg
# [1] = Displacement of [3H]flumazenil from benzodiazepine receptor in bovine brain membranes; format: cell membranes, Bos taurus
# [2] = molecular target: GABA A receptor alpha-5/beta-3/gamma-2 (Rattus norvegicus) (UniProt P18508+P19969+P63079); assay: Displacement of [3H]flumazenil from rat GABAA alpha-5-beta-3-gamma-2 expressed in HEK293 cells at 10 uM; format: cell-based
# Outline: (§1)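 [3H]flumazenil competition in membranes of HEK293 cells stably expressing rat GABAA subtypes, prepared in 10 mM potassium phosphate pH 7.4 (48 000g, 4 °C, two washes, final buffer with 100 mM KCl). Single test concentration of 10 µM; % inhibition of specific binding, mean ± SEM of three determinations in triplicate.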
# [3] = molecular target: GABA-A receptor; alpha-1/beta-2/gamma-2 (Rattus norvegicus, UniProt P18508+P62813+P63138); assay: Displacement of [3H]flumazenil from rat GABAA alpha-1-beta-2-gamma-2 expressed in HEK293 cells; format: cell-based
# GABA-A receptor; alpha-1/beta-2/gamma-2, sequence (P18508 whole entry): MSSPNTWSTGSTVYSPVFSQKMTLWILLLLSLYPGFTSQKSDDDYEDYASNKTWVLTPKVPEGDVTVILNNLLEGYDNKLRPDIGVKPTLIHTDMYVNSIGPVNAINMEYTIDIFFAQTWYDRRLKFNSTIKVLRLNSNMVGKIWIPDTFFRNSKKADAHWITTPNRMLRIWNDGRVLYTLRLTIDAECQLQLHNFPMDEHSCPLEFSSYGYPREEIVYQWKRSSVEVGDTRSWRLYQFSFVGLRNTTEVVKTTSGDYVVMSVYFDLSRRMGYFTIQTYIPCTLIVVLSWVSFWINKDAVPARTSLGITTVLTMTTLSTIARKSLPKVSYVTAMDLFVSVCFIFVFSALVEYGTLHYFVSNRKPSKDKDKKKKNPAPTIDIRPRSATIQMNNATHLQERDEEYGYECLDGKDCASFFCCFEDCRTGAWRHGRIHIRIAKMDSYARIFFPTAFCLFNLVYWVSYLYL
# GABA-A receptor; alpha-1/beta-2/gamma-2, sequence (P62813 whole entry): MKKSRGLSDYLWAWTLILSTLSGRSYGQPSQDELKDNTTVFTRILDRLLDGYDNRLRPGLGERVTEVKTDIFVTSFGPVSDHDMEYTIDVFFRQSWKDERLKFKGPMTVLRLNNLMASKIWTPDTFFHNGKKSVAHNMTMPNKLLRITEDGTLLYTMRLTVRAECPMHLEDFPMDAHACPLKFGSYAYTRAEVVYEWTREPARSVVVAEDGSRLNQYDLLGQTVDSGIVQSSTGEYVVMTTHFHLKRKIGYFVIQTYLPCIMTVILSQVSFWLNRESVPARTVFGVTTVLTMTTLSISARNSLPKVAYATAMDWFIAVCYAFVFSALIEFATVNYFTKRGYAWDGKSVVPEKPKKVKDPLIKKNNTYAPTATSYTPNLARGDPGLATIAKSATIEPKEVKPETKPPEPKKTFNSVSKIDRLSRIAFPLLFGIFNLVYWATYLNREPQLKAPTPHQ
# GABA-A receptor; alpha-1/beta-2/gamma-2, sequence (P63138 whole entry): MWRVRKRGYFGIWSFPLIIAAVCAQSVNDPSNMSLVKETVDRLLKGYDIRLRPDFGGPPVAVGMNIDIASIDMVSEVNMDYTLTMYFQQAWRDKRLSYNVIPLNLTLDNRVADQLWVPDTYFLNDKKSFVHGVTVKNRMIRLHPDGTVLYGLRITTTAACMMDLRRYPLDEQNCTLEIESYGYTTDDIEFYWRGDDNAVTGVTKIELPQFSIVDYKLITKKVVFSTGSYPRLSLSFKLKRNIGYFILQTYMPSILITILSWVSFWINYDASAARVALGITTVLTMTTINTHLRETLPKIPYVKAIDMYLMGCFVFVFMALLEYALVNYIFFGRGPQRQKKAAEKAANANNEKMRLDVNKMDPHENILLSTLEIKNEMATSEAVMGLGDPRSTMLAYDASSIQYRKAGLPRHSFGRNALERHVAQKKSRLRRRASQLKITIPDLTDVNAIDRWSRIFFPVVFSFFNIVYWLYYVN
# Outline: (§2)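 Crude membranes from HEK293 cells stably expressing rat GABAA subtypes, cells grown in DMEM/F-12 with 10% FBS at 37 °C, 5% CO2. Homogenized in 10 mM potassium phosphate pH 7.4, spun at 48 000g for 30 min at 4 °C, washed twice, resuspended with 100 mM KCl. [3H]flumazenil displacement; Ki as mean ± SEM of three determinations in triplicate.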
# [4] = molecular target: GABA A receptor alpha-2/beta-2/gamma-2 (Rattus norvegicus) (UniProt P18508+P23576+P63138); assay: Displacement of [3H]flumazenil from rat GABAA alpha-2-beta-2-gamma-2 expressed in HEK293 cells at 10 uM; format: cell-based; outline: as §1
# Bos taurus = species: Bos taurus; assay: Displacement of [3H]flumazenil from benzodiazepine receptor in bovine brain membranes at 10 uM; format: cell membranes
# Outline: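 Bovine cerebral cortex membranes, freeze-thawed once and washed in 50 mM Tris-citrate pH 7.4, used for competition against [3H]flumazenil. Test compound at a fixed 10 µM; read-out is % inhibition of specific binding, as mean of three determinations run in triplicate.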
# [5] = molecular target: GABA A receptor alpha-2/beta-2/gamma-2 (Rattus norvegicus, UniProt P18508+P23576+P63138); assay: Displacement of [3H]flumazenil from rat GABAA alpha-2-beta-2-gamma-2 expressed in HEK293 cells; format: cell-based; outline: as §2
# GABA A receptor alpha-2/beta-2/gamma-2, sequence (P18508 whole entry): as the sequence (P18508 whole entry) above
# GABA A receptor alpha-2/beta-2/gamma-2, sequence (P23576 whole entry): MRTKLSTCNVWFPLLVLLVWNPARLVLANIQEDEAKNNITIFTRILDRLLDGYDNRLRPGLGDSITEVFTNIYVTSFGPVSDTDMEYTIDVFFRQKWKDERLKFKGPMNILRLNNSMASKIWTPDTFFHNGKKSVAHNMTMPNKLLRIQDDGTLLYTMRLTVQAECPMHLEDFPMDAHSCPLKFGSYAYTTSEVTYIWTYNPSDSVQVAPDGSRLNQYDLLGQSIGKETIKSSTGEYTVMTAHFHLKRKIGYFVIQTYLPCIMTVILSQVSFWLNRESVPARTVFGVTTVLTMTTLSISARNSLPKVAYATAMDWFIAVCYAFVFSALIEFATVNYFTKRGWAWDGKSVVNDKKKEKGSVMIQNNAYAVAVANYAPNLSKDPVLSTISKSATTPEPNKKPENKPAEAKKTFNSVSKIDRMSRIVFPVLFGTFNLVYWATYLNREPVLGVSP
# GABA A receptor alpha-2/beta-2/gamma-2, sequence (P63138 whole entry): as the sequence (P63138 whole entry) above
# [6] = molecular target: GABA A receptor alpha-5/beta-3/gamma-2 (Rattus norvegicus, UniProt P18508+P19969+P63079); assay: Displacement of [3H]flumazenil from rat GABAA alpha-5-beta-3-gamma-2 expressed in HEK293 cells; format: cell-based; outline: as §2
# GABA A receptor alpha-5/beta-3/gamma-2, sequence (P18508 whole entry): as the sequence (P18508 whole entry) above
# GABA A receptor alpha-5/beta-3/gamma-2, sequence (P19969 whole entry): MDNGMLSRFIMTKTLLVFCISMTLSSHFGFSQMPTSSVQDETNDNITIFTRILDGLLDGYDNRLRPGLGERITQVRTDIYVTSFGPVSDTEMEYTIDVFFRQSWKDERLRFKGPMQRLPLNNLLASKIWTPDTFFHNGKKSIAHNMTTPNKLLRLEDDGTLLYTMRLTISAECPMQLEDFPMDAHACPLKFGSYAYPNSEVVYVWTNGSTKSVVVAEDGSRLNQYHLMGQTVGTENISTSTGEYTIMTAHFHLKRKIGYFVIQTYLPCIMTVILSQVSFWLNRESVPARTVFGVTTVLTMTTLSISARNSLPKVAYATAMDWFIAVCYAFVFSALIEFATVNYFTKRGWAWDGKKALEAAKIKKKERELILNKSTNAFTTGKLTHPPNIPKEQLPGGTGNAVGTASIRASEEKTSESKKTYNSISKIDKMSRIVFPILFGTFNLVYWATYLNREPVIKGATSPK
# GABA A receptor alpha-5/beta-3/gamma-2, sequence (P63079 whole entry): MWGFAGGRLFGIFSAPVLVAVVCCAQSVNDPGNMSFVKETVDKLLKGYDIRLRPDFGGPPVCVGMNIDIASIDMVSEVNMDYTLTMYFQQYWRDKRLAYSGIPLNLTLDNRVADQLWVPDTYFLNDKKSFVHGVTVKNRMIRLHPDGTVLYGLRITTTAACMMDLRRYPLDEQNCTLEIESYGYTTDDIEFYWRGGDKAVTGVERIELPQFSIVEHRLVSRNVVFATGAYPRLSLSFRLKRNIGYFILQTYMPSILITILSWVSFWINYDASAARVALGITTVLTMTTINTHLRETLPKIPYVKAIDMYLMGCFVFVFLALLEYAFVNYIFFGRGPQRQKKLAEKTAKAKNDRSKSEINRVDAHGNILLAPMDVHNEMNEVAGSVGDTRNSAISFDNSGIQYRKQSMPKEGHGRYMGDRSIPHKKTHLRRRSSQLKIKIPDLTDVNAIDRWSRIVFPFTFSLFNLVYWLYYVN
# [7] = molecular target: GABA-A receptor; alpha-1/beta-2/gamma-2 (Rattus norvegicus) (UniProt P18508+P62813+P63138); assay: Agonist activity at rat GABAA alpha-1-beta-2-gamma-2 expressed in HEK293 cells assessed as chloride influx; format: functional, cell-based
Compound,Ki [1],Ki [3],inhibition (Bos taurus),other results
Cc1ccc(-c2nc3ccc(C)cn3c2CC(=O)N(C)C)cc1,,,,Activity (Mus musculus): Active
CC(C)(C)NC(=O)C(=O)c1c[nH]c2ccc([N+](=O)[O-])cc12,2800 nM,,,
CCCCNC(=O)C(=O)c1c[nH]c2ccccc12,3720 nM,1170 nM,,inhibition [2]: 28%; inhibition [4]: 7%
CC(C)CNC(=O)C(=O)c1c[nH]c2ccccc12,,,43%,
CCCCCCNC(=O)C(=O)c1c[nH]c2ccc([N+](=O)[O-])cc12,,,53%,
CC(C)NC(=O)C(=O)c1c[nH]c2ccc([N+](=O)[O-])cc12,57.8 nM,15 nM,,Ki [5]: 175 nM; Ki [6]: 498 nM
C[Si](C)(C)CC#Cc1ccc(CNC(=O)C(=O)c2c[nH]c3ccc([N+](=O)[O-])cc23)cc1,,,0%,
C[Si](C)(C)CC#Cc1ccc(CNC(=O)C(=O)c2c[nH]c3ccccc23)cc1,,,3%,
CC(C)NC(=O)C(=O)c1c[nH]c2ccccc12,2690 nM,,,
O=C(NCc1ccccc1)C(=O)c1c[nH]c2ccccc12,120 nM,346 nM,,inhibition [2]: 46%; inhibition [4]: 39%
CCCCCNC(=O)C(=O)c1c[nH]c2ccc([N+](=O)[O-])cc12,4100 nM,,,
CC#Cc1ccc(CNC(=O)C(=O)c2c[nH]c3ccccc23)cc1,3280 nM,881 nM,,inhibition [2]: 13%; inhibition [4]: 16%
C[Si](C)(C)C#Cc1ccc(CNC(=O)C(=O)c2c[nH]c3ccccc23)cc1,,,29%,
CC#Cc1ccc(CNC(=O)C(=O)c2c[nH]c3ccc([N+](=O)[O-])cc23)cc1,,,0%,
Cc1ccc(CNC(=O)C(=O)c2c[nH]c3ccccc23)cc1,606 nM,,,
CN1C(=O)CN=C(c2ccccc2)c2cc(Cl)ccc21 [DIAZEPAM],10 nM,,,Activity [7]: 72%
CCCCCNC(=O)C(=O)c1c[nH]c2ccccc12,1480 nM,,,

Compound,Ki [1],Ki [3],inhibition (Bos taurus),other results
C#Cc1ccc(CNC(=O)C(=O)c2c[nH]c3ccc([N+](=O)[O-])cc23)cc1,,,28%,
O=C(NCc1ccc(Br)cc1)C(=O)c1c[nH]c2ccccc12,93 nM,17 nM,,Ki [5]: 81 nM; Ki [6]: 1440 nM
CCCCCCNC(=O)C(=O)c1c[nH]c2ccccc12,1650 nM,,,
Cc1ccc(CNC(=O)C(=O)c2c[nH]c3ccc([N+](=O)[O-])cc23)cc1,88 nM,31.3 nM,,inhibition [2]: 0%; Activity [7]: 78%; inhibition [4]: 0%; Activity (Mus musculus): Active
CCc1ccc(CNC(=O)C(=O)c2c[nH]c3ccccc23)cc1,2160 nM,559 nM,,inhibition [2]: 40%; Ki [5]: 1600 nM
CCc1ccc(CNC(=O)C(=O)c2c[nH]c3ccc([N+](=O)[O-])cc23)cc1,,,42%,
O=C1CN=C(c2ccccc2Cl)c2cc([N+](=O)[O-])ccc2N1 [CLONAZEPAM],0.85 nM,,,
CC(C)(C)NC(=O)C(=O)c1c[nH]c2ccccc12,,,7%,
CC(C)CNC(=O)C(=O)c1c[nH]c2ccc([N+](=O)[O-])cc12,,,5%,
CCC(C)NC(=O)C(=O)c1c[nH]c2ccccc12 (stereo unspecified),,,34%,
O=C(NCc1ccc(Br)cc1)C(=O)c1c[nH]c2ccc([N+](=O)[O-])cc12,,,31%,
CCC(C)NC(=O)C(=O)c1c[nH]c2ccc([N+](=O)[O-])cc12 (stereo unspecified),412 nM,,,
C#Cc1ccc(CNC(=O)C(=O)c2c[nH]c3ccccc23)cc1,164 nM,250 nM,,Ki [5]: 414 nM; Ki [6]: 1150 nM
C[Si](C)(C)C#Cc1ccc(CNC(=O)C(=O)c2c[nH]c3ccc([N+](=O)[O-])cc23)cc1,,,21%,
O=C(NCc1ccccc1)C(=O)c1c[nH]c2ccc([N+](=O)[O-])cc12,117 nM,65 nM,,inhibition [2]: 44%; inhibition [4]: 32%
CCCCNC(=O)C(=O)c1c[nH]c2ccc([N+](=O)[O-])cc12,110 nM,125 nM,,Ki [5]: 553 nM; Ki [6]: 943 nM
